Reference: ChEMBL document CHEMBL4014327 (J Med Chem, 2017)
Values after ≈ are worked out from the molar mass of the structure shown. Active and inactive are the calls of the source. The calls are words filed in the database; no cut-off is given here.

Assays:
[1] = Apparent permeability in RRCK cells from apical to basolateral side; type: ADME, cell-based, Canis lupus familiaris, MDCKII-LE; conditions: dog, MDCK
Outline: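 RRCK cell monolayer permeability assay; apparent permeability reported in cm/s.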

[2] = Apparent intrinsic clearance in human liver microsomes; type: ADME, microsome; conditions: read-out: CLH(app)
[3] = target: T1, Interleukin-1 receptor-associated kinase 4 (Homo sapiens, UniProt Q9NWZ3); assay: Inhibition of N-terminal His6-tagged human full length IRAK4 preincubated for 20 mins followed by biotinylated-AGAGRDKYKTLRQIR substrate addition in presence of ATP measured after 60 mins by DELFIA method
T1 sequence (Q9NWZ3 whole entry): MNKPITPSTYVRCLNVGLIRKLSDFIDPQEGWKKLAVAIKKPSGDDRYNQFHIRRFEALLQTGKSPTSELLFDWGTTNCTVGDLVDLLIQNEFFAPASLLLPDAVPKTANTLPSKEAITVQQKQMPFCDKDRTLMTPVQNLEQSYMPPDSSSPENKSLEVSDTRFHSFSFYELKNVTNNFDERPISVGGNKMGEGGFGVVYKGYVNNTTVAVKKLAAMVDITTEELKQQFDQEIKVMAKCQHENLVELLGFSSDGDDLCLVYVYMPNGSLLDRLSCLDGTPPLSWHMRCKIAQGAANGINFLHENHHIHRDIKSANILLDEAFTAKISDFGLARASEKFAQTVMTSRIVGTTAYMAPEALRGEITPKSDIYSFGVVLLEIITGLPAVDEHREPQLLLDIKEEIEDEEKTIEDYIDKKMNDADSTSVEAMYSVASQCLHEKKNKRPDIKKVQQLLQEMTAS

[4] = Lipophilicity, log D of compound; type: physicochemical; conditions: octanol/water
Rattus norvegicus [5] = assay: Clearance in iv dosed rat; type: ADME, organism-based; conditions: in vivo
[6] = Half life in rat; type: ADME; conditions: in vivo
[7] = Oral bioavailability in rat; type: ADME, organism-based; conditions: in vivo
[8] = target: T2, Interleukin-1 receptor-associated kinase 4 (Homo sapiens) (UniProt Q9NWZ3); conditions: 236 uM
T2 sequence (whole entry): T1 sequence (Q9NWZ3 whole entry)

[9] = target: T2, Interleukin-1 receptor-associated kinase 4 (Homo sapiens); conditions: 909 uM
[10] = target: T2, Interleukin-1 receptor-associated kinase 4 (Homo sapiens); assay: Inhibition of IRAK4 in human THP1 cell lysate
[11] = target: Voltage-gated inwardly rectifying potassium channel KCNH2 (Homo sapiens, UniProt Q12809); assay: Inhibition of human ERG
Sequence of Voltage-gated inwardly rectifying potassium channel KCNH2 (Q12809 whole entry): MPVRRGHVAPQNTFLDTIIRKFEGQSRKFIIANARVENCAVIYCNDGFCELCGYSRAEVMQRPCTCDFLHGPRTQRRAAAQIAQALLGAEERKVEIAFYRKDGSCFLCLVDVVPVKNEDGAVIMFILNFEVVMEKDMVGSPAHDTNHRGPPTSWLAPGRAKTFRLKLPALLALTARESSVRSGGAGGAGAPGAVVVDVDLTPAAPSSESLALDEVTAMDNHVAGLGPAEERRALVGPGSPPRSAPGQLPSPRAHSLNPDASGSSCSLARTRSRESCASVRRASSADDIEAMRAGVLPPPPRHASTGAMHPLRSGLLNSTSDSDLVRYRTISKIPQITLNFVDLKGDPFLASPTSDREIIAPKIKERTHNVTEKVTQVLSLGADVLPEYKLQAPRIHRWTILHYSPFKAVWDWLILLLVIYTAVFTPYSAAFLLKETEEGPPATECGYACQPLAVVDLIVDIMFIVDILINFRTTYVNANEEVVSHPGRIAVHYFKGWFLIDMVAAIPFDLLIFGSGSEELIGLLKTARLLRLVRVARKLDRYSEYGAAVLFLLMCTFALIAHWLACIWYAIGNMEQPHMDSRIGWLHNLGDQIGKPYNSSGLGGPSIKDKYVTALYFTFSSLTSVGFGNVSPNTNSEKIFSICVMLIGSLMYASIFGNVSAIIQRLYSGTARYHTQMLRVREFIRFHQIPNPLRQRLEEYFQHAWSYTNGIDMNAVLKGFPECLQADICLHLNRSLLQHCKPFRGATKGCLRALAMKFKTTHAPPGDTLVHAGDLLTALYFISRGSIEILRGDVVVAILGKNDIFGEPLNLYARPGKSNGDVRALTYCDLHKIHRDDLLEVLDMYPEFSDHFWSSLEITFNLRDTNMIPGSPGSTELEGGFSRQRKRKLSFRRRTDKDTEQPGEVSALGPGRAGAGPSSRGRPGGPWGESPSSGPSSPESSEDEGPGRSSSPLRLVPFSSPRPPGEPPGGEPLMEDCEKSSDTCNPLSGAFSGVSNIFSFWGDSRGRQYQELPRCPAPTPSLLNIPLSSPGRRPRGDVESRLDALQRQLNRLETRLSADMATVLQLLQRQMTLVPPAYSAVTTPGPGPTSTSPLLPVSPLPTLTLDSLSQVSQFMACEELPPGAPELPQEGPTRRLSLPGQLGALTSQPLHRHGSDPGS

[12] = Fraction unbound in human plasma; type: ADME, cell-free
Outline: (§1)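 Fraction unbound in plasma measured by equilibrium dialysis.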

Rattus norvegicus [13] = assay: In vivo receptor occupancy at IRAK4 in spleen of Lewis rat CIA model at 100 mg/kg, po measured at 1 hr postdose; type: functional
Outline: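 Lewis female rats (7–9 wk, n = 10/group), immunized with bovine type II collagen/IFA on day 0 and boosted day 7. Oral dosing twice daily in therapeutic mode (started after disease onset), vehicle 0.5% methylcellulose, 2% Tween 80 in water. Spleens sampled 1 h postdose, flash frozen. Kinase occupancy measured by KiNativ profiling with an ATP-competitive probe.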

[14] = Fraction unbound in rat plasma; type: ADME, cell-free; outline: as §1
CYP3A4 = CYP3A4 (Homo sapiens, UniProt P08684); assay: Inhibition of CYP3A4 in human liver microsomes at 3 uM; type: ADME
Sequence of CYP3A4 (P08684 whole entry): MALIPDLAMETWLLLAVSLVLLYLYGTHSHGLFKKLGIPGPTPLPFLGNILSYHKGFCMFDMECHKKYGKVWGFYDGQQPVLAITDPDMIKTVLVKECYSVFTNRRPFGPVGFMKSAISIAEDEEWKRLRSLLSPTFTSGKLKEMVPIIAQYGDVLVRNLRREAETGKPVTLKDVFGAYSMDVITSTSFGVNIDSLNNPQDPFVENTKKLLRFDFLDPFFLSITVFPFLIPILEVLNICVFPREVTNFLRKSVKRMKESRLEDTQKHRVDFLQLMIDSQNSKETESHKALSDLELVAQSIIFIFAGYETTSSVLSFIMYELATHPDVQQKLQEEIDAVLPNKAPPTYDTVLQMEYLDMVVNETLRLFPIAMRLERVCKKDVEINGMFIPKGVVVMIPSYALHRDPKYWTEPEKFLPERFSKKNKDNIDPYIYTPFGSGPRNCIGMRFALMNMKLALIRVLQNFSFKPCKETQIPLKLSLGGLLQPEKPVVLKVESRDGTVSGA

[15] = Thermodynamic solubility of compound at pH 6.5; type: physicochemical; conditions: buffer, read-out: Therm_solubility
CYP1A2 = CYP1A2 (Homo sapiens, UniProt P05177); assay: Inhibition of CYP1A2 in human liver microsomes at 3 uM; type: ADME
Sequence of CYP1A2 (P05177 whole entry): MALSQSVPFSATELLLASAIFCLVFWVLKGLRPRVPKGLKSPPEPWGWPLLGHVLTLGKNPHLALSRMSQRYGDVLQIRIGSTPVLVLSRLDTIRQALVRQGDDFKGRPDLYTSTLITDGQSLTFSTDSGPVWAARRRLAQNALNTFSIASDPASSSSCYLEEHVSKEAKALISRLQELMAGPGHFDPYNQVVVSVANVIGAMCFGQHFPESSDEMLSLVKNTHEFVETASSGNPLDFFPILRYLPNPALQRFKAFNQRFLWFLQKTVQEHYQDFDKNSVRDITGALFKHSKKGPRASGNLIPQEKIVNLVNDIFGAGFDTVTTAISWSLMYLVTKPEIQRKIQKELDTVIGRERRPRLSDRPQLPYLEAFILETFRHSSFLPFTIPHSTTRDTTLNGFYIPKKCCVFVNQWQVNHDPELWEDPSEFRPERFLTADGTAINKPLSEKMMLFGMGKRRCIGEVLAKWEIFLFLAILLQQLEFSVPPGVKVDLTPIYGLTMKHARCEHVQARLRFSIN

CYP2C8 = CYP2C8 (Homo sapiens, UniProt P10632); assay: Inhibition of CYP2C8 in human liver microsomes at 3 uM; type: ADME
Sequence of CYP2C8 (P10632 whole entry): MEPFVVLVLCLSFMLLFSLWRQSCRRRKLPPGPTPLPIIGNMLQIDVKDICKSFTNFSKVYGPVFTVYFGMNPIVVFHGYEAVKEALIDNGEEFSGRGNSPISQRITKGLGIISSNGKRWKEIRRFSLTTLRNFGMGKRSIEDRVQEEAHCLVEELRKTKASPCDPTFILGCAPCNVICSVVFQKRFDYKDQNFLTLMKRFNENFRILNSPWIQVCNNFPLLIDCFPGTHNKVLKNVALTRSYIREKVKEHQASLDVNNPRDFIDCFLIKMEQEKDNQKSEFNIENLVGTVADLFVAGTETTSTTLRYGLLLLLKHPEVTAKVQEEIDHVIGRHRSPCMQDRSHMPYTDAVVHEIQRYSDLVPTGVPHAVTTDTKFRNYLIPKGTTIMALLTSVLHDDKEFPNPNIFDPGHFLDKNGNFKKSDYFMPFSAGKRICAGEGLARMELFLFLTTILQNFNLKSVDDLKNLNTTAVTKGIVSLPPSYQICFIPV

CYP2D6 = CYP2D6 (Homo sapiens, UniProt P10635); assay: Inhibition of CYP2D6 in human liver microsomes at 3 uM; type: ADME
Sequence of CYP2D6 (P10635 whole entry): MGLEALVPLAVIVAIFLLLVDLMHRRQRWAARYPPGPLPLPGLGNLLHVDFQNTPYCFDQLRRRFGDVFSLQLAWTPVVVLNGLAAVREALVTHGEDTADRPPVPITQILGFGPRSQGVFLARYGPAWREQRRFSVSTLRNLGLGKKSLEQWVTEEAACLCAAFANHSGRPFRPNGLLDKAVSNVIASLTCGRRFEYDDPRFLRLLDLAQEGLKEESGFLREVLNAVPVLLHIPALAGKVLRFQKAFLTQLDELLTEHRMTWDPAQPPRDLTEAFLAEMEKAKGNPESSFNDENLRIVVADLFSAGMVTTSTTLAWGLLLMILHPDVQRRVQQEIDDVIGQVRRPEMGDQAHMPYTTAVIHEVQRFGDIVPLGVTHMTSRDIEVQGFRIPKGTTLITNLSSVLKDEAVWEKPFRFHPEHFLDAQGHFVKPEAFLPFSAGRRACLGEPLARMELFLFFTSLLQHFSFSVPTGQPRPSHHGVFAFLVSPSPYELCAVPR

Rattus norvegicus [16] = assay: Antiinflammatory activity in Lewis rat CIA model assessed as reduction in paw swelling at 30 mg/kg, po bid treated on day 11 post immunization for 8 days by plethysmographic method; type: functional, organism-based
Outline: (§2)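 Female Lewis rats (about 7−9 weeks old, n = 10 per group) immunized on day 0 with bovine type II collagen in incomplete Freund's adjuvant and boosted on day 7. Oral dosing twice daily as solution or suspension in vehicle (0.5% methylcellulose, 2% Tween 80 in water), vehicle-only controls. Paw volume measured daily by plethysmograph, body weight recorded daily.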

Rattus norvegicus [17] = assay: Antiinflammatory activity in Lewis rat CIA model assessed as reduction in paw swelling at 100 mg/kg, po bid treated on day 11 post immunization for 8 days by plethysmographic method; type: functional, organism-based; outline: as §2
Rattus norvegicus [18] = assay: In vivo receptor occupancy at IRAK4 in spleen of po dosed Lewis rat CIA model measured at 1 hr postdose; type: functional, organism-based
CYP2C9 = CYP2C9 (Homo sapiens, UniProt P11712); assay: Inhibition of CYP2C9 in human liver microsomes at 3 uM; type: ADME
Sequence of CYP2C9 (P11712 whole entry): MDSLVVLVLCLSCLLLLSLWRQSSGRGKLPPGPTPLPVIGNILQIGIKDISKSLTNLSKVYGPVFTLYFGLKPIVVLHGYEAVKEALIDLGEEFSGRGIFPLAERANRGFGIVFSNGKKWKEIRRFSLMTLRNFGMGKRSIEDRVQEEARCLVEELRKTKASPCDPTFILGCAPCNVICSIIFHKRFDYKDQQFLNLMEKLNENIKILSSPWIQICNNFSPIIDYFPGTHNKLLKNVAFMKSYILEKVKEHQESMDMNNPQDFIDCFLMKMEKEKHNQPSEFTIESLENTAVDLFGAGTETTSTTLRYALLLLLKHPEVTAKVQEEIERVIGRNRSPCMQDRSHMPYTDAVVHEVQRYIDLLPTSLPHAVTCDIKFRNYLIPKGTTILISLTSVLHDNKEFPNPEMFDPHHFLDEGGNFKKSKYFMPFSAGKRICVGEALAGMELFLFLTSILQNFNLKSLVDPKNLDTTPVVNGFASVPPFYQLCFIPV

[19] = target: T1, Interleukin-1 receptor-associated kinase 4; assay: Inhibition of IRAK4 in human PBMC assessed as reduction in R848-stimulated TNF alpha production after 3 hrs

Papp A→B [1] | microsomal CLint [2] | SMILES | further results
10.5 ×10⁻⁶ cm/s | – | CC(C)Oc1cc2c(OC[C@H]3CCC(=O)N3)nccc2cc1C(N)=O | –
17.9 ×10⁻⁶ cm/s | 14 µL/min/mg | CC[C@@H]1CC(=O)N[C@@H]1COc1nccc2cc(C(N)=O)c(OC)cc12 | –
5.8 ×10⁻⁶ cm/s | < 8 µL/min/mg | COc1cc2c(OC[C@@H]3CCC(=O)N3)ccnc2cc1C(N)=O | –
2.8 ×10⁻⁶ cm/s | – | CC(C)Oc1cc2c(O[C@@H]3CCCNC3)ccnc2cc1C(N)=O | IC50 [3]: 146 nM; logD [4]: 0.4
9.9 ×10⁻⁶ cm/s | 9 µL/min/mg | COc1cc2c(OC[C@@H]3CCC(=O)N3)nccc2cc1C(N)=O | clearance (Rattus norvegicus [5]): 35 mL/min/kg; half-life [6]: 1 h; logD [4]: 0.9; bioavailability [7]: 44%
11.7 ×10⁻⁶ cm/s | < 8 µL/min/mg | COc1cc2c(OC[C@H]3NC(=O)[C@@H]4C[C@H]34)nccc2cc1C(N)=O | –
9.9 ×10⁻⁶ cm/s | < 9 µL/min/mg | COc1cc2c(OC[C@H]3NC(=O)[C@@H](F)[C@H]3C)nccc2cc1C(N)=O | –
– | – | CC(C)Oc1ccccc1C(N)=O | inhibition [8]: > 10%; inhibition [9]: > 50%; IC50 [3]: 55000 nM
16.3 ×10⁻⁶ cm/s | < 8 µL/min/mg | COc1cc2c(OC[C@H]3NC(=O)[C@@]4(F)[C@@H]3[C@@H]4C)nccc2cc1C(N)=O | –
13.5 ×10⁻⁶ cm/s | < 8 µL/min/mg | COc1cc2c(OC[C@H]3NC(=O)[C@@H]4[C@@H](C)[C@@H]43)nccc2cc1C(N)=O | –
14.2 ×10⁻⁶ cm/s | 13 µL/min/mg | COc1cc2c(OC[C@@H]3CCC(=O)N3)cccc2cc1C(N)=O | logD [4]: 1.5
10.4 ×10⁻⁶ cm/s | 12 µL/min/mg | COc1cc2c(OC[C@H]3NC(=O)[C@H](F)[C@H]3C)nccc2cc1C(N)=O | –
10.6 ×10⁻⁶ cm/s | 9 µL/min/mg | CCOc1cc2c(OC[C@@H]3CCC(=O)N3)nccc2cc1C(N)=O | –
10.5 ×10⁻⁶ cm/s | < 9 µL/min/mg | COc1cc2c(OC[C@H]3NC(=O)C[C@H]3C)nccc2cc1C(N)=O | –
15.8 ×10⁻⁶ cm/s | 9 µL/min/mg | COc1cc2c(OC[C@H]3NC(=O)[C@@H](C)[C@H]3C)nccc2cc1C(N)=O | –
11.4 ×10⁻⁶ cm/s | 11 µL/min/mg | CC(C)Oc1cc2c(O[C@@H]3CCCNC3)nccc2cc1C(N)=O | IC50 [3]: 121 nM; IC50 [19]: 1550 nM; logD [4]: 0.7
13.9 ×10⁻⁶ cm/s | 32 µL/min/mg | COc1cc2c(OC[C@H]3NC(=O)[C@H](C)[C@H]3C)nccc2cc1C(N)=O | –
14.2 ×10⁻⁶ cm/s | 15 µL/min/mg | CC[C@H]1[C@@H](COc2nccc3cc(C(N)=O)c(OC)cc23)NC(=O)[C@@H]1F | –
– | – | CC(C)Oc1cc2c(-c3ccc(C#N)cc3)cccc2cc1C(N)=O | IC50 [3]: 71.9 nM
– | – | CC(C)Oc1cc2ccccc2cc1C(N)=O | IC50 [3]: 2090 nM

SMILES | Papp A→B [1] | microsomal CLint [2] | further results
CC(C)Oc1cc2c(OC[C@@H]3CCC(=O)N3)nccc2cc1C(N)=O | 10.7 ×10⁻⁶ cm/s | 10 µL/min/mg | inhibition [10]: Active; IC50 [11]: > 30000 nM; clearance (Rattus norvegicus [5]): 23 mL/min/kg; fraction unbound [12]: 0.29; Occ (Rattus norvegicus [13]): 80%; fraction unbound [14]: 0.21; inhibition at 3 µM (CYP3A4): < 10%; solubility thermodynamic [15]: 78 µM (≈ 26.8 µg/mL); inhibition at 3 µM (CYP1A2): < 10%; inhibition at 3 µM (CYP2C8): < 10%; inhibition at 3 µM (CYP2D6): < 10%; half-life [6]: 1.2 h; Activity (Rattus norvegicus [16]): Active; Activity (Rattus norvegicus [17]): Active; Occ (Rattus norvegicus [18]): Dose-dependent effect; bioavailability [7]: 57%; inhibition at 3 µM (CYP2C9): 13.6%
COC[C@@H]1CC(=O)N[C@@H]1COc1nccc2cc(C(N)=O)c(OC)cc12 | 12.5 ×10⁻⁶ cm/s | < 8 µL/min/mg | IC50 [19]: 373 nM
CCC[C@@H]1CC(=O)N[C@@H]1COc1nccc2cc(C(N)=O)c(OC)cc12 | 18.9 ×10⁻⁶ cm/s | 44 µL/min/mg | IC50 [19]: 28.4 nM
